Measurements from ChEMBL document CHEMBL4251567 (Eur J Med Chem, 2018).

Tests used:
[1] = molecular target: T1, Histone deacetylase 8 (Homo sapiens) (UniProt Q9BY41); experiment: Inhibition of human recombinant full-length C-terminal His-tagged HDAC8 expressed in baculovirus infected Sf9 insect cell assessed as remaining activity at 8 x 10^-7 M preincubated for 15 mins followed by HDAC-Glo substrate addition measured after 30 mins by fluorimetric method rel;ative to control
T1 sequence (whole entry): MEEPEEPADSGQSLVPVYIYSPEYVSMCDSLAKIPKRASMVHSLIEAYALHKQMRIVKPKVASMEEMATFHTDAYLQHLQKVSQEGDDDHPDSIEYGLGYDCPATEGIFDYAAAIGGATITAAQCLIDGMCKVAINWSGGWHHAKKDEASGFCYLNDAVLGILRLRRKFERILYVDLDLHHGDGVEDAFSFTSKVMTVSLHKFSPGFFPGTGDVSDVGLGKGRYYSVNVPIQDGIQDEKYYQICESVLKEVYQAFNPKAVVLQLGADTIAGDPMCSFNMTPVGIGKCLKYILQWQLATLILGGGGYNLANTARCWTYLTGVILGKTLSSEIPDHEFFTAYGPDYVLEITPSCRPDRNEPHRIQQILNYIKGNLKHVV
In short: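 Recombinant HDAC8 (75 ng) preincubated 15 min at RT with inhibitor in DMSO in HDAC-Glo buffer. HDAC-Glo reagent added and luminescence read 30 min later. Background taken from a reaction without enzyme; activity as % of DMSO control.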

[2] = molecular target: T2, Histone deacetylase (Homo sapiens) (UniProt Q13547+O15379+Q9UBN7+Q92769+Q9UQL6+Q8WUI4+Q9BY41+Q96DB2+P56524+Q9UKV0+Q969S8); experiment: Inhibition of HDAC in human HeLa-S3 cell lysates assessed as residual activity at 2.4 x 10^-5 M preincubated for 15 mins followed by HDAC-Glo substrate addition measured after 35 mins by […] relative to control; type: protein assay
[3] = molecular target: Histone deacetylase 1 (Homo sapiens) (UniProt Q13547); experiment: Inhibition of HDAC1 in human HeLa-S3 cell lysates assessed as remaining activity at 1 x 10^-6 M preincubated for 15 mins followed by HDAC-Glo substrate addition measured after 30 to 40 mins by fluorimetric method relative to control
In short: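 HDAC1 was captured from HeLa-S3 lysate (100 μg/mL) onto wells precoated with anti-HDAC1 antibody (10 μg/mL, carbonate buffer pH 9.4) and milk-blocked, 1 h at 4 °C, then washed. Inhibitor in DMSO was added in HDAC-Glo buffer for 15 min at room temperature. HDAC-Glo reagent was added and luminescence read after 30-40 min. Concentrations are final. No-antibody background subtracted; % of DMSO control.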

[4] = molecular target: Histone deacetylase 1 (Homo sapiens) (UniProt Q13547); experiment: Inhibition of HDAC1 in human HeLa-S3 cell lysates assessed as remaining activity at 2 x 10^-6 M preincubated for 15 mins followed by HDAC-Glo substrate addition […] relative to control
[5] = molecular target: Histone deacetylase 2 (Homo sapiens) (UniProt Q92769); experiment: Inhibition of HDAC2 in human HeLa-S3 cell lysates assessed as remaining activity at 4 x 10^-6 M preincubated for 15 mins followed by HDAC-Glo substrate addition […] relative to control
[6] = molecular target: T2, Histone deacetylase (Homo sapiens); experiment: Inhibition of HDAC in human HeLa-S3 cell lysates assessed as residual activity at 6 x 10^-6 M preincubated for 15 mins followed by HDAC-Glo substrate addition measured after 35 mins by […] relative to control; type: protein assay
In short: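 Lysate (1 μg total protein) in HDAC-Glo buffer was preincubated with inhibitor in DMSO for 15 min at room temperature. HDAC-Glo substrate/developer reagent was added and luminescence read after 35 min. Concentrations are final. Signal corrected for a no-lysate blank; % of DMSO control.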

[7] = molecular target: T2, Histone deacetylase (Homo sapiens); experiment: Inhibition of HDAC in human HeLa-S3 cell lysates assessed as residual activity at 1.2 x 10^-5 M preincubated for 15 mins followed by HDAC-Glo substrate addition measured after 35 mins by […] relative to control; type: protein assay
[8] = molecular target: T3, Protein deacetylase HDAC6 (Homo sapiens) (UniProt Q9UBN7); experiment: Inhibition of HDAC6 in human U937 cells assessed as increase in acetyl-alpha-tubulin levels after 18 hrs by Western blot method; type: cell-based
T3 sequence (whole entry): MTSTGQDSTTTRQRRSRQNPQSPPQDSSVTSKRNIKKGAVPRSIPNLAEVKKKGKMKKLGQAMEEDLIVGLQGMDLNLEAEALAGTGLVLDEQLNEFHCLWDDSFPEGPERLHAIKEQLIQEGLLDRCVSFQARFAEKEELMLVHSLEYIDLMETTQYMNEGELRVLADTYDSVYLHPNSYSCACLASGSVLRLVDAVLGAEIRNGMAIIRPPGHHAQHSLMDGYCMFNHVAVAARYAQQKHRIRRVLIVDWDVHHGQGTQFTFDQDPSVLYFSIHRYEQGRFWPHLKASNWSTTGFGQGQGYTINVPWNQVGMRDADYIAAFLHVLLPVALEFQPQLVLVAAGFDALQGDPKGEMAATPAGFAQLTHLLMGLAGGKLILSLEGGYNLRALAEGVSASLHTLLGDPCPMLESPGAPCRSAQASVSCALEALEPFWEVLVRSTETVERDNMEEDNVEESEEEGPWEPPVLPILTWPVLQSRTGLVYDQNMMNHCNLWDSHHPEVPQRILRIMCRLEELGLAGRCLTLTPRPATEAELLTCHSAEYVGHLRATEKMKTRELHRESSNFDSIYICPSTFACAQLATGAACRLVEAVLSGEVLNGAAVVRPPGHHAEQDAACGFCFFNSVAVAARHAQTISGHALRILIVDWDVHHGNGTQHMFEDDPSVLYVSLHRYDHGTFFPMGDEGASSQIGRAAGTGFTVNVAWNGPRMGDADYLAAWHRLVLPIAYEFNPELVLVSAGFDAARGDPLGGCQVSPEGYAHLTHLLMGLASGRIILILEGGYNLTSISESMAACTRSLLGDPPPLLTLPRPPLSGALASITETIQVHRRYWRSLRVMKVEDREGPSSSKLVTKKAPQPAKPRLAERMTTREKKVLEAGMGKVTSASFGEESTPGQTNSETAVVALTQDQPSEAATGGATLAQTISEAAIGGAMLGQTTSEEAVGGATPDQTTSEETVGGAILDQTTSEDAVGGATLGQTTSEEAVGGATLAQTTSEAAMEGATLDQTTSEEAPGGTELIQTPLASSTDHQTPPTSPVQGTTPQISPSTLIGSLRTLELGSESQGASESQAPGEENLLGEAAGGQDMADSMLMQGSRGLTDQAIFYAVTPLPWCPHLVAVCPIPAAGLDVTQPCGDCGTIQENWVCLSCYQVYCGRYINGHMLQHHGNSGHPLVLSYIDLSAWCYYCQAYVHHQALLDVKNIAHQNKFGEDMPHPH
In short: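 U937 cells (10^6/well in RPMI-1640 with 10% FCS) treated 18 h at 37 °C, 5% CO2 with inhibitor or DMSO (1% final). Lysates separated on 16% SDS-PAGE and blotted to PVDF. Probed with anti-acetyl-α-tubulin(Lys40) and anti-acetyl-H3(Lys9), GAPDH as load control; ECL detection. Blots representative of three trials.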

Histone deacetylase 1 (Homo sapiens), sequence (Q13547 whole entry): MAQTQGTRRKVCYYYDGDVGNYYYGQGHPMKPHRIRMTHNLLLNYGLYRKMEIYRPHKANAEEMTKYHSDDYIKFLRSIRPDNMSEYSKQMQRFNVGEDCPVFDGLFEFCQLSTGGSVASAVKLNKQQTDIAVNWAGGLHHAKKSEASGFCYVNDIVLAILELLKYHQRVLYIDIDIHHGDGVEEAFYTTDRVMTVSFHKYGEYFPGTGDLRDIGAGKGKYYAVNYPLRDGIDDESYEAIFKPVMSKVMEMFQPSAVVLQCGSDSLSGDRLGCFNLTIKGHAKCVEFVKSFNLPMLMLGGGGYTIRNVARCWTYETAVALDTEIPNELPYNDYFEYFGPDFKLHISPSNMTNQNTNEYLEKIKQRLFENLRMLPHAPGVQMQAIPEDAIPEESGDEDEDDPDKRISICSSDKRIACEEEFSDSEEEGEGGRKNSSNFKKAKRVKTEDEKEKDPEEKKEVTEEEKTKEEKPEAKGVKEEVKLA
Histone deacetylase 2 (Homo sapiens), sequence (Q92769 whole entry): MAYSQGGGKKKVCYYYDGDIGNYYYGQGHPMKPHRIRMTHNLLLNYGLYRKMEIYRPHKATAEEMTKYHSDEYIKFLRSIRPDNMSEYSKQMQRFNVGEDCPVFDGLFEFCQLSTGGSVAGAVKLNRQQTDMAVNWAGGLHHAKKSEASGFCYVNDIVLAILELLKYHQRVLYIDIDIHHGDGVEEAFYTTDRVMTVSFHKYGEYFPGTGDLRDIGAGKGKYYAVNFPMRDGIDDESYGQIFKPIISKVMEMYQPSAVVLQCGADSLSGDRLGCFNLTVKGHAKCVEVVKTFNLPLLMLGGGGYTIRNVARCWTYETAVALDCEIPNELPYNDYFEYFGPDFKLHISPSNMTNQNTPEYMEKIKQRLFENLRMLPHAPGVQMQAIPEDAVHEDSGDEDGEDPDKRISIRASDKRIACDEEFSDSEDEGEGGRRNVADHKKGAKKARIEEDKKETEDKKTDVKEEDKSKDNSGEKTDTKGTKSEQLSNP

O=C(CC[C@H](CCCC(=O)Nc1ccccc1)Cc1ccccc1)NO
Activity [1]: 19%

CCC(CCCC(=O)Nc1ccccc1)CCC(=O)NO (stereo not drawn)
Activity [2]: 31% | Activity [3]: 81% | Activity [4]: 68% | Activity [5]: 59% | Activity [6]: 82% | Activity [7]: 53%

O=C(CCC(CCCC(=O)Nc1ccccc1)Cc1ccccc1)NO (racemic)
inhibition [8]: Dose-dependent effect
